# In the library only some 2.7% were active in any assay of this set; here they are far more common.
# TPT1 inh: Candida albicans TPT1 enzyme inhibitors, primary screen, biochemical, fluorescence polarization; tRNA 2'-phosphotransferase TPT1 (Candida albicans SC5314); recombinant caTPT1, FP RNA substrate dephosphorylation; inhibition, % at 5 µM; 0.81% of 300,000 active;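 active means inhibition above the mean of all tested compounds plus 3 SD, set per screening campaign, cut at about 24% in these data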;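 further: plate controls were DMSO alone for no effect and ferristatin control at 100 nM for full effect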
# Rpn11 block: Rpn11 (PSMD14) deubiquitinase inhibitors, primary screen, biochemical, fluorescence polarization, uHTS; 0.59% of 360,000 active; 26S proteasome non-ATPase regulatory subunit 14 (Homo sapiens), O00487; inhibition, % at 20 µM; human 26S proteasome, Ub4-pepOG fluorescence polarization; 20S core pre-blocked with epoxomicin; AID 588493, 2011;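 active means inhibition at 20 µM, scaled to each plate's controls, above about 33%, limit read from the data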
# Target sequence (O00487 whole entry, looked up): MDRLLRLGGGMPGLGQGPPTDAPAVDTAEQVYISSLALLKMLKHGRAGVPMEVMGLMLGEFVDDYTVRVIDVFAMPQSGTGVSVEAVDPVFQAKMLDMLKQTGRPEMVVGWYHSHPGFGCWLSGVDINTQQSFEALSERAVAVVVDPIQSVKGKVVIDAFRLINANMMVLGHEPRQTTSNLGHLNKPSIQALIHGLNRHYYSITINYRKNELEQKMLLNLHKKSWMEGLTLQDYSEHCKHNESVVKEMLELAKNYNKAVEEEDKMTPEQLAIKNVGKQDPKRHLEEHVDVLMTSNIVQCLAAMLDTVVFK
# NadD inh: inhibitors of S. aureus NadD, primary screen, biochemical, colorimetric, uHTS | 0.78% of 360,000 active | inhibition, % at 20 µM | purified NadD enzyme, colorimetric absorbance read-out | Nicotinate-nucleotide adenylyltransferase NadD (Staphylococcus aureus N315); in the data active means inhibition above about 26%
# CSN deneddyl inh: inhibitors of CSN-mediated cullin deneddylation, primary screen, biochemical, fluorescence polarization, uHTS; Purified CSN, SCF-Nedd8-OG deneddylation; COP9 signalosome complex subunit 5 (Homo sapiens), Q92905; inhibition, % at 12.5 µM; 0.38% of 360,000 active; AID 651999, 2013;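 active means pattern-corrected inhibition above about 35%, with an unprinted fluorescence ratio check between 0.5 and 1.5, limit read from the data, passing the limit was not always enough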;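 further: 0% = enzyme with substrate and 100% = substrate without enzyme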
#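 Detection – fluorescence polarization · System – HEK293T-derived human Csn5 enzyme · Controls – substrate-only high control, full reaction low control · Timing – 90 min, room temperature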
# HNF4A DNA FP: change in binding of human HNF4A to DNA, primary screen, biochemical, fluorescence polarization, FITC-DNA | Hepatocyte nuclear factor 4-alpha (Homo sapiens), P41235 | 1 h | activity change, % at 10 µM | 0.3% of 360,000 active | AID 1224865, 2016; in the data active means activity change above about 30%, passing the limit was not always enough
# PP1 inh: PP1-alpha phosphatase inhibitors, primary screen, counter-screen for PP5 inhibitor project, biochemical, fluorescence, OMFP substrate, single point; purified PP1alpha; 0.9% of 320,000 active; Serine/threonine-protein phosphatase PP1-alpha catalytic subunit (Homo sapiens), P62136; inhibition, % at 6.7 µM;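 active means inhibition above the mean inhibition of all tested compounds plus 3 SD, computed separately for each screening campaign, cut at about 15% in these data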
# PP1 confirm: PP1 phosphatase inhibitors, confirmation, biochemical, fluorescence, OMFP substrate, triplicate | shares compounds with PP1 inh | purified PP1alpha | inhibition, % at 6.7 µM | 52% of 1,900 active | AID 2358, 2010;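 active means mean PP1 inhibition above a set limit taken from the earlier primary screen, cut at about 15% in these data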
# PP5 counter: PP5 phosphatase inhibition by PP1 hits, confirmation, counter-screen for PP1 inhibitor project, biochemical, fluorescence, triplicate; shares compounds with PP1 inh; AID 2360, 2010; inhibition, % at 6.7 µM; 4% of 1,900 active; purified PP5c, OMFP fluorescence;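 active means mean PP5 inhibition over triplicate wells above about 9.5% taken from the earlier PP1 screen, limit read from the data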
# An asterisk follows results filed as active; x = not tested or not shown.
SMILES,TPT1 inh,Rpn11 block,NadD inh,CSN deneddyl inh,HNF4A DNA FP,PP1 inh,PP1 confirm,PP5 counter
CCOC(=O)C1=C(C)N=c2s/c(=C\c3ccc(OCC(=O)O)cc3)c(=O)n2C1c1ccccc1 (centres undefined),6,7,14,-2,0,9,x,x
CCCCCCN(C(=O)CCCCCN1C(=O)NC(c2ccc(-c3ccccc3)cc2)C(C(=O)OCc2ccccc2)=C1C)C(C(=O)NCCCC)c1ccc(OCC(=O)OC)c(C(=O)OC)c1 (centres undefined),-2,x,x,x,x,38*,21*,-4
CCCC(C(=O)NC1CCCC1)N(CC1CCCO1)C(=O)CNS(=O)(=O)c1ccccc1 (centres undefined),-1,-7,-12,4,1,-2,x,x
CCOc1ccc(S(=O)(=O)NCCC(=O)N2CC(C)CC(C)C2)cc1 (centres undefined),0,0,-4,-5,-2,79*,-6,-5
COc1cccc(OC)c1C(=O)Nc1ccc(N2CCCC2)cc1,13,4,13,-3,7,28*,-3,-4
O=Nc1c(O)ccc2cc(S(=O)(=O)O)ccc12,x,-10,0,5,-10,x,x,x
Clc1ccc(C2=C3CCCCn4c(-c5ccccc5)c[n+](c43)C2)cc1,4,34,1,8,3,18*,-12,-1
CCn1c(=O)c(C(=O)Nc2ncccc2C)c(O)c2ccccc21,2,-8,10,9,0,21*,25*,-1
COc1cc(/C=C/C(=O)OCC(=O)c2c(N)n(C)c(=O)n(C)c2=O)ccc1OC(F)F,0,3,3,0,2,-1,x,x
CCOc1ccc2oc(C(=O)NNC(=O)c3ccccc3O)c(C)c2c1,1,-4,3,1,1,2,x,x
CCc1ccc2[nH]c(=O)c(CN(Cc3ccc4c(c3)OCO4)Cc3nnnn3C3CCCC3)cc2c1,-1,0,26,2,-2,21*,6,2
CCOC(=O)c1c(C)[nH]c(C(=O)OC/C(O)=C(\C#N)c2nc3ccccc3[nH]2)c1C,16,29,22,10,13,20*,10,1
Oc1c(C(Nc2ccccn2)c2cccnc2)cc(Cl)c2cccnc12 (centres undefined),-2,20,24,1,5,22*,19*,-3
COc1ccc(S(=O)(=O)N2CCN(C(=O)CNC(=O)c3ccc4c(c3)OCO4)CC2)cc1,-5,3,0,-2,4,0,x,x
O=C(O)c1ccccc1-c1nc2ccccc2c(=O)n1O,-5,-5,0,-4,4,25*,30*,1
C=CCOC(=O)C1=C[C@@H](c2ccc(C(F)(F)F)cc2)C[C@@H](OCc2ccc(CO)cc2)O1,-2,7,2,-1,1,10,x,x
O=C(CN(C(=O)CCC(=O)Nc1nccs1)c1ccccc1F)NCc1ccc(F)cc1,2,5,-2,-4,3,-2,x,x
Oc1c(C(c2ccccn2)N2CCC(Cc3ccccc3)CC2)cc(Cl)c2cccnc12 (centres undefined),-5,x,x,x,x,73*,20*,2
CN(C)C(=O)CSc1ccc(S(=O)(=O)N2CCOCC2)cn1,x,-1,1,0,-3,-4,x,x
N#Cc1cc2c(nc1SCC(=O)Nc1sc3c(c1C#N)CCC3)CCC2,3,10,13,4,0,-2,x,x
Cc1ccc(C)n1-c1ccc(-n2cnnn2)cc1,9,3,16,6,-1,25*,15*,-1
CC(OC(=O)c1ccc(NC(=O)CC#N)cc1)C(=O)Nc1ccc(Oc2ccccc2)cc1 (centres undefined),11,15,15,6,2,20*,8,-6
CCCCCCSc1cc(-c2nc3cnccn3c2NCc2ccccc2)ccc1OC,10,15,-2,7,17,18*,8,0
CC12CCC3C(CCC4CC(O)CCC43C)C1CC(O)C2 (centres undefined),x,3,-1,-2,1,x,x,x
CN(Cc1ccccn1)C(=O)C1CCC(=O)N(Cc2cccc(F)c2)C1 (centres undefined),-1,-7,-3,2,-2,24*,-2,-3
SMILES,TPT1 inh,Rpn11 block,NadD inh,CSN deneddyl inh,HNF4A DNA FP,PP1 inh,PP1 confirm,PP5 counter
O=C(COC(=O)c1cccs1)NCc1ccco1,-3,-4,-2,16,-8,-5,x,x
COc1cccc(/C=C2\SC(=S)N(NC(=O)c3ccncc3)C2=O)c1,1,7,-2,6,2,-2,x,x
NC(=NCCCCCCN=C(N)/N=C(\N)Nc1ccc(Cl)cc1)/N=C(\N)Nc1ccc(Cl)cc1,-3,-73,0,2,8,20*,5,0
COc1ccc(NC(=O)C2(C)CCN2C(=O)Cc2ccc(Cl)cc2Cl)cc1OC (centres undefined),x,2,-3,-3,0,x,x,x
COc1ccc(-c2c[n+]3c4n2CCCCC4=C(c2ccc(Br)cc2)C3)cc1,17,37,21,10,13,33*,-11,-1
Cc1ccc(C)c(CN2C(=O)C3CCCN3c3ccc(S(=O)(=O)N4CCOCC4)cc32)c1 (centres undefined),14,x,x,x,x,22*,22*,0
N#CCCN(Cc1ccccc1)C(C(=O)NC1CCCCC1)C1CC1 (centres undefined),x,4,-6,4,-2,x,x,x
CC(=O)Nc1ccc(S(=O)(=O)NC(CSc2ccc(C(=O)O)cc2[N+](=O)[O-])C(=O)O)cc1 (centres undefined),-2,1,-4,-1,-2,-1,x,x
c1ccc(-c2n[nH]c(-c3ccccn3)n2)nc1,5,-9,-2,3,-2,27*,23*,-6
Cc1ccc(NC(=O)/C(=C\c2cccc([N+](=O)[O-])c2)NC(=O)c2cccs2)cc1,-3,2,6,-4,2,24*,18*,-4
COc1cccc(CCNc2ccc(N3C(=O)CC(C)C3=O)cc2[N+](=O)[O-])c1 (centres undefined),1,1,-3,1,2,-1,x,x
Cc1nc(C(F)(F)F)ccc1C(=O)Nc1ccccc1N1CCOCC1,2,7,-2,-1,2,-2,x,x
O=[N+]([O-])c1cccc(/C=C/c2ccc3cccc(O)c3n2)c1,-1,4,9,-5,2,25*,21*,-7
